Shown are actives, neighbours in structure and some others; about 1.4% of the full set was active somewhere.
OPRM1-OPRD1 inv: inverse agonists of MOR-DOR heterodimerization, primary screen, cell-based, luminescence. Mu-type opioid receptor (Homo sapiens) + Delta-type opioid receptor (Homo sapiens), …. cell-based MOR-DOR heterodimer luminescence, inverse agonism. inhibition, % at 9.3 µM. hit rate 0.21% among 340,000; in the data active means inhibition above about 22%, passing the limit was not always enough;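 further: 0% = cells with DMSO and 100% = wells without cells with DMSO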
Lipid droplet: inhibitors of hepatocyte lipid droplet formation, primary screen, imaging, high-throughput imaging, BODIPY stain; hit rate 0.4% among 240,000; AML12 mouse hepatocytes, oleate lipid droplets; inhibition, % at 6.5 µM;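 active means lipid droplet intensity inhibited by at least 50%, with more than 500 cells counted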
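Material: mouse AML12 hepatocyte cell line, fixed after treatment; Timing: compound with oleate, overnight; Technique: high-content imaging of BODIPY-stained droplets and DAPI nuclei; Probe or stimulus: oleate, 100 µM final; Dosing: compound at 6.5 µM only.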
MOR-DOR ag-1: agonists of OPRM1-OPRD1 heterodimerization, primary screen, cell-based, luminescence; Mu-type opioid receptor (Homo sapiens) + Delta-type opioid receptor (Homo sapiens), …; cells; activation, % at 9.3 µM; hit rate 0.3% among 340,000; AID 504326, 2011;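 further: 0% = vehicle-treated cells and 100% = reference agonist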
HTR5A inv ag: HTR5A inverse agonists in luminescence cell assay, primary screen, counter-screen for OPRM1-OPRD1 heterodimer inverse agonist project, full-deck HTS. AID 504634, 2011. HTR5A cell line, inverse agonism. hit rate 0.083% among 340,000. inhibition, % at 9.3 µM. 5-hydroxytryptamine receptor 5A (Homo sapiens), P47898; in the data active means inhibition mostly above about 23%, no sharp cut-off; inactive means mostly below about 18%;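 further: 0% = cells with DMSO and 100% = no-cell wells with DMSO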
Target sequence (P47898 whole entry, looked up): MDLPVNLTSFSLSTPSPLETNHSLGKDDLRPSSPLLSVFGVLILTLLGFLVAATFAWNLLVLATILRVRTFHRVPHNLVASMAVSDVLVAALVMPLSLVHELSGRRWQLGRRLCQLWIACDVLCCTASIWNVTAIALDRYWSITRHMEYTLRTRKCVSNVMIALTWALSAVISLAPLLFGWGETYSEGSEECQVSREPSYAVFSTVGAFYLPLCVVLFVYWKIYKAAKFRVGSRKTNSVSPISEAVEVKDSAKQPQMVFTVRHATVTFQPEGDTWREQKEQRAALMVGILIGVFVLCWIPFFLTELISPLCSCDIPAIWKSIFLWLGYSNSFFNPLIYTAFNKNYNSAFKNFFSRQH
HTR5A ag ctr: HTR5A agonists in luminescence cell assay, primary screen, counter-screen for OPRM1-OPRD1 heterodimer agonist project, full-deck HTS. 5-hydroxytryptamine receptor 5A (Homo sapiens), P47898. cell-based. activation, % at 9.3 µM. hit rate 0.61% among 340,000. AID 504692, 2011; in the data active means activation mostly above about 9.5%, no sharp cut-off; inactive means mostly below about 7.6%;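 further: 0% = cells with vehicle only and 100% = reference agonist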
MOR-DOR ag-2: OPRM1-OPRD1 heterodimerization promoters, counter-screen for HTR5A agonist project, cell-based, luminescence. shares compounds with HTR5A ag ctr. U2OS counter-screen cells, complementation luminescence, 3 h. activation, % at 9.3 µM. hit rate 13% among 800. AID 504913, 2011
HTR5A ag conf: HTR5A agonists, retest of hits, confirmation, cell-based, luminescence. shares compounds with HTR5A ag ctr. HTR5A agonist cell assay. activation, % at 9.3 µM. hit rate 17% among 800. AID 504915, 2011; in the data active means activation above about 17%;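 further: 0% = cells with vehicle only and 100% = full reference agonist response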
An asterisk follows results filed as active; . = no result given. Unless noted, no stated cut-off is given here; in the data, active means activation above about 18%; inactive means the rest.

SMILES | OPRM1-OPRD1 inv | Lipid droplet | MOR-DOR ag-1 | HTR5A inv ag | HTR5A ag ctr | MOR-DOR ag-2 | HTR5A ag conf
CC(C)Nc1ccc(Nc2ccnc3cc4ccccc4cc23)cc1 | -52.3 | -0.1 | 9.9 | -3.5 | 1.1 | . | .
O=C(O)/C=C/C(=O)Nc1ccc(C2(c3ccc(NC(=O)/C=C/C(=O)O)cc3)c3ccccc3-c3ccccc32)cc1 | -9.5 | 2.1 | 1.9 | -100.1 | 26.4* | 3.5 | -0.7
Cc1ccc(/C=N/NC(=O)CSc2nnc(-c3ccccc3)n2-c2ccc(Cl)cc2)o1 | -23.0 | -14.4 | 4.5 | -0.4 | 3.2 | . | .
CC1(C)Cc2cccc(OCC(=O)Nc3ccc(S(N)(=O)=O)cc3)c2O1 | 14.0 | . | -2.9 | -99.4 | 34.2* | 3.1 | 6.0
Cc1cnc2c(c1)C(=O)c1ccccc1-2 | -0.8 | . | 0.2 | 8.8 | -2.4 | . | .
Cc1ccc(NC(=S)NCc2ccc(F)cc2)cc1 | 0.6 | . | -0.1 | -19.2 | 7.4 | . | .
Cc1nn(CCC#N)c(N)c1C1(O)C(=O)Nc2c(Cl)cc(Cl)cc21 (stereo not given) | -1.2 | 7.0 | 0.2 | -4.0 | 1.4 | . | .
CC(NC(=O)c1ccco1)c1ccc2c(c1)OCCO2 (stereo not given) | 0.3 | -14.5 | -0.1 | -14.3 | 15.4* | 1.9 | -2.9
CCN1CCC(N2CCN(c3ccccc3OC)CC2)CC1 | 16.2 | 3.2 | -3.2 | -11.6 | 3.1 | . | .
COc1cccc(OCc2cc(C3Nc4ccccc4C(=O)N3Cc3ccco3)ccc2OC)c1 (stereo not given) | 10.0 | -32.5 | -1.7 | -0.7 | 1.1 | . | .
N#CCCN(C(=O)CCl)c1cccc(Cl)c1 | 3.1 | 1.8 | -0.6 | 4.5 | 0.6 | . | .
CN(C)C(=O)c1ccc(NC(=O)COc2cccc3c2OC(C)(C)C3)cc1 | 19.1 | . | -3.9 | -92.1 | 28.3* | 0.5 | 37.6*
CCC(C)(C)NC(=O)c1ccc2c(c1)OCCO2 | -3.7 | 4.4 | 0.8 | 2.6 | -1.0 | . | .
Clc1cccc(-c2ccc(CNCCCN3CCOCC3)o2)c1 | -2.9 | 5.3 | 0.4 | 2.5 | -1.0 | . | .
NC(=O)C1CCN(Cc2nc(-c3ccccc3)no2)CC1 | 8.0 | . | -1.8 | -46.7 | 17.0* | 0.4 | -1.3
COc1cccc(C2CC(=O)Nc3cc4c(cc32)CCC4)c1 (stereo not given) | 0.9 | -10.3 | -0.2 | -42.0 | 14.7* | 53.5* | -1.3
CCOC(=O)c1c(C)[nH]c(O)c1C=Nc1ccc(C(F)(F)F)cc1 | -65.4 | . | 12.5 | -50.4 | -1.9 | . | .
Cc1nc(NC(=O)/C=C/c2ccccc2)sc1C(=O)Nc1ccc(Cl)cc1 | -58.5 | . | 11.6 | -48.9 | 17.1* | 4.1 | 4.2
COc1ccc(C)cc1NC(=O)CSc1nc2ccccc2nc1N1CCCCC1 | -11.8 | -1.2 | 2.0 | 0.5 | 1.3 | . | .
CCOC(=O)c1cc(C(=O)c2cccs2)n2ccc(C(C)=O)cc12 | 14.5 | 12.4 | -2.6 | -55.0 | 19.9* | 3.1 | -2.0
O=C(O)c1ccc2c(c1)N(Cc1ccccc1F)C(=O)c1ccccc1S2=O (stereo not given) | 9.1 | -2.9 | -1.7 | -45.2 | 16.4* | -0.1 | -1.6
COC(=O)c1ccc(NC(=O)COc2cccc3c2OC(C)(C)C3)cc1 | -28.1 | . | 4.2 | -103.9 | 39.8* | 2.5 | 43.8*
COc1ccc(-c2nc(C#N)c(N3CCc4ccccc4C3)o2)cc1OC | 9.1 | . | -1.9 | -42.0 | 17.6* | 0.2 | 0.5
CS(=O)(=O)N1CCCC(C(=O)NCc2ccc(F)cc2)C1 (stereo not given) | 0.4 | -4.4 | -0.1 | -20.6 | 15.8* | 16.7 | 8.1
Cc1ccc(-c2noc(CN3CCN(c4ccccc4F)CC3)n2)cc1 | -9.0 | 1.1 | 1.8 | -54.8 | 19.6* | -3.7 | -3.6

From PubChem
